Here are results for 11 molecules from ChEMBL document CHEMBL1150161, “New taxane diterpenoids from the leaves and twigs of Taxus sumatrana” (J Nat Prod, 2002).

≈ marks a conversion by molar mass, not a printed value.

A short description of experiment [1]: Cytotoxicity against human HEPA 59T/VGH cells after 72 hrs by methylene blue assay. The experiment is classed as functional, cell-based. Put shortly: (§1)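 Cells kept in RPMI-1640 at 37 °C under 5% CO2, seeded at 2880 cells/well and left 3 h before sample or standard drug was added. Samples prepared at 1, 10, 40 and 100 µg/mL (stock, not final). Incubated 37 °C for 3 days. Cells then fixed in 10% formaldehyde/0.9% saline, stained with methylene blue in borate buffer, and eluted with EtOH–0.1 M HCl (1:1). Read at A650. IC50 is the concentration giving 50% absorbance reduction versus untreated cells.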

The next experiment concerns KB. Put plainly: Cytotoxicity against human KB cells after 72 hrs by methylene blue assay. In kind it is functional, cell-based. In outline:
as §1

What is called IC50 is the midpoint of a concentration-inhibition curve. As for `CC(=O)O[C@H]1C[C@@]23C(=C1C)[C@@](O)(C(=O)OC2(C)C)[C@]1(C)[C@@H](OC(C)=O)C[C@H]2OC[C@@]2(OC(C)=O)[C@H]1[C@@H]3OC(=O)c1ccccc1`, the IC50 was determined as 3.09 µg/mL (≈ 4.93 µM) in experiment [1] and 8.96 µg/mL (≈ 14.3 µM) in the experiment with KB.

On to `CC(=O)O[C@H]1C[C@@]2(O)[C@H]3OC[C@]4(O)[C@@H](OC(C)=O)C[C@H](OC(=O)c5ccccc5)[C@](C)([C@H]34)[C@@H](OC(=O)c3ccccc3)[C@H](OC(C)=O)C(=C1C)C2(C)C`, for which the values for the IC50 (in experiment [1]; with KB) were 7.02 µg/mL (≈ 9.55 µM) and 12.8 µg/mL (≈ 17.4 µM), respectively.

Consider `CC(=O)O[C@H]1C(=O)[C@@]2(C)[C@H]([C@H](OC(=O)c3ccccc3)[C@]3(O)C[C@H](OC(=O)[C@H](O)[C@@H](NC(=O)c4ccccc4)c4ccccc4)C(C)=C1C3(C)C)[C@]1(OC(C)=O)CO[C@@H]1C[C@@H]2O` [PACLITAXEL], for which the IC50 (in experiment [1]; in the experiment with KB) was 0.001 µg/mL (≈ 0.00117 µM) in each case.

As to `CC(=O)O[C@@]12CO[C@@H]1C[C@H](OC(=O)c1ccccc1)[C@]1(C)[C@@H]2[C@H](OC(=O)c2ccccc2)[C@]23C[C@H](OC(=O)c4ccccc4)C(C)=C2[C@@]1(O)C(=O)OC3(C)C`, the figures for the concentration for half-maximal inhibition (IC50) (in experiment [1]; with KB) were 4.83 µg/mL (≈ 6.43 µM) and 15.4 µg/mL (≈ 20.6 µM), respectively.

On to `CC(=O)O[C@H]1C2[C@@](C)([C@@H](O)C[C@H]3OC[C@@]23OC(C)=O)[C@@H](O)[C@H](O)C2=C(C)[C@@H](O)C[C@]21C(C)(C)O` (some centres not stated) [TAXUMAIROL Q], for which the results for the IC50 (in experiment [1]; in the experiment with KB) were 14.5 µg/mL (≈ 30 µM) and 16.2 µg/mL (≈ 33.5 µM), respectively.

Regarding `CC(=O)O[C@H]1C[C@]2(C(C)(C)O)C(=C1C)[C@@H](OC(C)=O)[C@H](OC(C)=O)[C@@]1(C)[C@@H](OC(C)=O)C[C@H]3OC[C@@]3(OC(C)=O)[C@H]1[C@@H]2OC(C)=O`, the IC50 stood at 6.02 µg/mL (≈ 9.22 µM) in experiment [1] and 4.92 µg/mL (≈ 7.54 µM) in the experiment on KB.

With `CO[C@@]12[C@H](COC(N)=O)C3=C(C(=O)C(C)=C(N)C3=O)N1C[C@@H]1N[C@@H]12` [MITOMYCIN], the IC50 (in experiment [1]; in the experiment with KB) was 0.01 µg/mL (≈ 0.0299 µM) in each case.

For `CC(=O)O[C@@]12CO[C@@H]1C[C@H](O)[C@]1(C)[C@@H]2[C@H](OC(=O)c2ccccc2)[C@]23C[C@H](O)C(C)=C2[C@@]1(O)C(=O)OC3(C)C` [WALLIFOLIOL], the IC50 stood at 0.1 µg/mL (≈ 0.184 µM) in experiment [1] and 0.56 µg/mL (≈ 1.03 µM) with KB.

As to `C=C1[C@@H](O)C[C@H](OC(C)=O)[C@]2(C)[C@@H](OC(C)=O)[C@H](OC(C)=O)C3=C(C)C(=O)C[C@@H]([C@@H](OC(C)=O)[C@H]12)C3(C)C` [TAXUSPINE F], the results for the concentration for half-maximal inhibition (IC50) (in experiment [1]; with KB) were 3.31 µg/mL (≈ 6.19 µM) and 16.9 µg/mL (≈ 31.6 µM), respectively.

Regarding `CC(=O)O[C@H]1C[C@@]23C(=C1C)[C@@](O)(C(=O)OC2(C)C)[C@@]1(C)[C@H]([C@@H]3OC(=O)c2ccccc2)[C@]2(OC(C)=O)CO[C@@H]2C[C@@H]1O`, the IC50 was 13.9 µg/mL (≈ 23.8 µM) in experiment [1] and 2.91 µg/mL (≈ 4.98 µM) in the experiment with KB.

`CC(=O)O[C@H]1C[C@H]2OC[C@@]2(OC(C)=O)[C@H]2[C@H](OC(C)=O)[C@]3(C(C)(C)O)C[C@H](OC(=O)c4ccccc4)C(C)=C3[C@@H](OC(=O)c3ccccc3)[C@H](OC(C)=O)[C@]12C`: the IC50 is greater than 20 µg/mL in experiment [1] and 9.69 µg/mL (≈ 12.5 µM) in the experiment with KB.
